Source: ChEMBL document CHEMBL1177869, “Synthesis and dual PPARalpha/delta agonist effects of 1,4-disubstituted 1,2,3-triazole analogues of GW 501516” (Eur J Med Chem, 2010)
The source made the active and inactive calls. No cut-off for these calls is given here.

Experiments:
[1] = Induction of [14C]-oleic acid oxidation in human differentiated skeletal muscle cells assessed as accumulation of oxidized [14C]-oleic acid after 4 hrs by liquid scintillation counting; assay type: functional
Outline: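 Human skeletal muscle myoblasts grown to 70-80% confluence, then differentiated 7 days (DMEM 5.5 mM glucose, 2% FCS, 25 pM insulin). Compound at five concentrations from day 3 (96 h). [1-14C]oleic acid (1 μCi/mL, 100 μM) in DPBS with 10 mM HEPES and 1 mM L-carnitine, 4 h at 37 °C. Filter-trapped CO2 counted by scintillation, normalized to protein. EC50 by non-linear regression. GW 501516 positive control.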

[2] = target: T1, Peroxisome proliferator-activated receptor gamma (Homo sapiens) (UniProt P37231); assay: Agonist activity at human PPARgamma ligand binding domain expressed in COS-1 cells co-transfected with Gal4 at 10 uM by luciferase reporter gene assay; assay type: cell-based
T1 sequence (whole entry): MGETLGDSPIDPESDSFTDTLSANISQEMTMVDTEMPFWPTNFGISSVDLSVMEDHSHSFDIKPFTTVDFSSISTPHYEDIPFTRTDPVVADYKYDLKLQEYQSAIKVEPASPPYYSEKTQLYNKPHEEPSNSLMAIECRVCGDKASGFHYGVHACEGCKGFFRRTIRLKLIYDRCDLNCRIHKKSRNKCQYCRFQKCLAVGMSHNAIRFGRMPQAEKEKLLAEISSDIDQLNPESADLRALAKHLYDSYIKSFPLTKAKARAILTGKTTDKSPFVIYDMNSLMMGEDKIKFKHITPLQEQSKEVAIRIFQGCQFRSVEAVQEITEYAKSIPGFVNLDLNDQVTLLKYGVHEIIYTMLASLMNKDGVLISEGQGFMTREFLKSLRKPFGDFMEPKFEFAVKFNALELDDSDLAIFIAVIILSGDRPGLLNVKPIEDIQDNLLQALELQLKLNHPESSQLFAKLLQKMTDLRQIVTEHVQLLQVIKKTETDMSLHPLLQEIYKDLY
Outline: (§1)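 COS-1 cells in DMEM with 10% inactivated FBS, 37 °C, 5% CO2, plated 1 day before lipofectamine transfection. Per well: 320 ng (UAS)5-tk-LUC reporter, 640 ng empty pGL3 basic, 30 ng pSG5-GAL4-hPPAR (α, δ or γ). Compound 10 μM (DMSO negative control) added 5 h post-transfection. Cells kept 24 h, then lysed for luciferase read-out. Positive controls: EHA for PPARα, GW 501516 for PPARδ.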

[3] = target: T2, Peroxisome proliferator-activated receptor alpha (Homo sapiens) (UniProt Q07869); assay: Agonist activity at human PPARalpha ligand binding domain expressed in COS-1 cells co-transfected with Gal4 at 10 uM by luciferase reporter gene assay; assay type: cell-based; outline: as §1
T2 sequence (whole entry): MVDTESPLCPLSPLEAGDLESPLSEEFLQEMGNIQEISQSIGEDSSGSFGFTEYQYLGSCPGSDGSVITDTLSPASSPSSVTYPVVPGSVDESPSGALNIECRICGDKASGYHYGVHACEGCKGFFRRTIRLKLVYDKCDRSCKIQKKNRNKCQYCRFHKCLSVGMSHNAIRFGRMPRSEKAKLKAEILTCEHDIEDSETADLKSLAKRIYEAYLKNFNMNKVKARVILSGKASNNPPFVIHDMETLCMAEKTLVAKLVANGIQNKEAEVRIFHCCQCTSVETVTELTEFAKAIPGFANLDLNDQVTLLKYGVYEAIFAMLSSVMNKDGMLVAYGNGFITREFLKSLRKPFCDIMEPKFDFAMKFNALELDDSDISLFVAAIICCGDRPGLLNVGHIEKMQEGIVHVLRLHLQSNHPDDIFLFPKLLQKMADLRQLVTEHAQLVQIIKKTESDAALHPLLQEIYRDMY

[4] = target: T3, Peroxisome proliferator-activated receptor delta (Homo sapiens) (UniProt Q03181); assay: Agonist activity at human PPARdelta ligand binding domain expressed in COS-1 cells co-transfected with Gal4 at 10 uM by luciferase reporter gene assay; assay type: cell-based
T3 sequence (whole entry): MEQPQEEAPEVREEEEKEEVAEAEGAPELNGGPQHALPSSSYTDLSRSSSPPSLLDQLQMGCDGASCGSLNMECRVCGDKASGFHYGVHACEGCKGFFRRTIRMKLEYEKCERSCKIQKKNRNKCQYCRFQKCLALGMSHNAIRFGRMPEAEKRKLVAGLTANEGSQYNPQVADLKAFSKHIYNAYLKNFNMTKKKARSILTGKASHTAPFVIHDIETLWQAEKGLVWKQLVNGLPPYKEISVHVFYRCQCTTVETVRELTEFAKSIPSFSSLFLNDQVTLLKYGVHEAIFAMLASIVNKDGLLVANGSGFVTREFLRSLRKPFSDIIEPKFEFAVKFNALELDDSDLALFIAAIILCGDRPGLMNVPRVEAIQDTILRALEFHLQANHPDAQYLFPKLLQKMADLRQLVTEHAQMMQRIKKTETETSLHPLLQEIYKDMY
Outline: as §1, with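 “read-out.” for “read-out. Positive controls: EHA for PPARα, GW 501516 for PPARδ.”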

Row | EC50 [1] | Activity [2] | Activity [3] | Activity [4] | Compound
1 | 1.4 nM |  |  |  | Cc1cc(SCc2cn(-c3ccc(OC(F)(F)F)c(F)c3)nn2)ccc1OCC(=O)O
2 | 10 nM |  |  |  | Cc1cc(SCc2cn(-c3ccc(OC(F)(F)F)cc3)nn2)ccc1OCC(=O)O
3 | 0.07 nM |  |  |  | Cc1cc(SCc2sc(-c3ccc(C(F)(F)F)cc3)nc2C)ccc1OCC(=O)O [GW501516]
4 | 12 nM | inactive | Active | Active | Cc1cc(SCc2cn(-c3ccc(OC(F)(F)F)c(Cl)c3)nn2)ccc1OCC(=O)O
5 | 0.85 nM | inactive | Active | Active | Cc1cc(SCc2cn(-c3ccc(C(F)(F)F)c(F)c3)nn2)ccc1OCC(=O)O
6 | 1.8 nM |  |  |  | Cc1cc(SCc2cn(-c3ccc(C(F)(F)F)cc3)nn2)ccc1OCC(=O)O
